Results collected from several papers.
Compare with care: the assays were run in different laboratories.
MMP8: Neutrophil collagenase (MMP8, Homo sapiens, UniProt P22894)
PDE2A: cGMP-dependent 3',5'-cyclic phosphodiesterase (PDE2A, Homo sapiens, UniProt O00408)

SMILES	target	assay	setting	inhibition [%]
CCN(CC)CCCC[C@H](NC(=O)[C@H](CC(C)C)NC(=O)[C@H](C)NC(=O)[C@H](Cc1ccccc1)NC(=O)c1ccc(C(C)(C)C)cc1)C(=O)N[C@@H](CO)C(=O)OC	Cholecystokinin receptor type A (CCKAR, Homo sapiens, UniProt P32238)	ligand displacement, radioligand	10 µM	33
CN(C)C(=O)COC(=O)Cc1ccc(OC(=O)c2ccc(NC(=N)N)cc2)cc1	MMP8	enzyme activity, inhibitor	10 µM	33
Cc1ncc(C)n2nc(/C=C/c3nc(N4CCCC4)cc(N4CCOCC4)n3)nc12	PDE2A	enzyme activity, inhibitor	10 µM	38
O=C(O)Cc1ccccc1Nc1c(Cl)cccc1Cl	Histone acetyltransferase p300 (EP300, Homo sapiens, UniProt Q09472)	enzyme activity, inhibitor, mobility shift	1.25 mM	> 50
O=C(Nc1cccnn1)N1CCN([C@@H]2CCOc3cc(C(F)(F)F)ccc32)CC1	5-hydroxytryptamine receptor 1D (Htr1d, Rattus norvegicus, UniProt P28565)	cell-free assay	20 µM	4
Cn1cc(-c2cccc(N3CCc4c(sc5c4CC(C)(C)C5)C3=O)c2CO)cc(Nc2ccncn2)c1=O	Dual specificity mitogen-activated protein kinase kinase 6 (MAP2K6, Homo sapiens, UniProt P52564)	enzyme activity, inhibitor	1 µM	11
COc1ccc(S(=O)(=O)N(CC(=O)NO)CC(C)C)cc1	MMP8	enzyme activity, inhibitor	10 nM	5
CC(C)=CCCC1(C)C=Cc2c(O)c3c(c(CC=C(C)C)c2O1)OC12C(=CC4CC1C(C)(C)OC2(C/C=C(/C)C(=O)O)C4O)C3=O (stereo not drawn)	N-lysine methyltransferase KMT5A (KMT5A, Homo sapiens, UniProt Q9NQR1)	cell-free assay	10 µM	7
C#Cc1n[nH]c2c(-c3cn(C(C)c4ccccn4)c(=O)[nH]c3=O)cc(F)cc12 (stereo not drawn)	Misshapen-like kinase 1 (MINK1, Homo sapiens, UniProt Q8N4C8)	enzyme activity, inhibitor	1 µM	-10.4
c1ccc(C(NCCNC(c2ccccc2)c2ccccc2)c2ccccc2)cc1	Carbonic anhydrase 2 (CA2, Homo sapiens, UniProt P00918)	enzyme activity, inhibitor	10 µM	-7
N=C(N)c1ccc2cc(OC(=O)c3ccc(N=C(N)N)cc3)ccc2c1	MMP8	enzyme activity, inhibitor	10 µM	0
Cn1cc(-c2cc(F)cc(N3CCn4c(cc5c4CCCC5)C3=O)c2CO)cc(Nc2ccc(N3CCN(C4COC4)CC3)cn2)c1=O	G protein-coupled receptor kinase 3 (GRK3, Homo sapiens, UniProt P35626)	enzyme activity, inhibitor	0.1 µM	0
COc1cc(Nc2ncc(F)c(Nc3ccc4c(n3)NC(=O)C(C)(C)O4)n2)cc(OC)c1OC	Receptor-interacting serine/threonine-protein kinase 4 (RIPK4, Homo sapiens, UniProt P57078)	binding	10 µM	96
CN(CCN1CCC(OC(=O)Nc2ccccc2-c2ccccc2)CC1)C(=O)c1ccc(CN2CCC(C(N)=O)CC2)cc1	PDE2A	enzyme activity, inhibitor	1 µM	1
Clc1ccc2c(C3CCN(CCc4c[nH]c5ccccc45)CC3)c[nH]c2c1	Androgen receptor (AR, Homo sapiens, UniProt P10275)	ligand displacement, radioligand	10 µM	25
